Experimental data of several laboratories.
Each line is one published result; the experiments were not run side by side.
Read-out: cell growth or viability

| SMILES | cell line | assay | conditions | IC50 [µM] |
| --- | --- | --- | --- | --- |
| C[C@H]1O[C@@H](O[C@H]2[C@@H](O)C[C@H](O[C@H]3[C@@H](O)C[C@H](O[C@H]4CC[C@@]5(C)[C@H](CC[C@@H]6[C@@H]5CC[C@]5(C)[C@@H](C7=CC(=O)OC7)CC[C@]65O)C4)O[C@@H]3C)O[C@@H]2C)C[C@H](O)[C@@H]1O | GISTT1 | resazurin | 72 h | < 0.16 |
| COc1cc(C(=O)c2sc3c(OC)cccc3c2N)cc(OC)c1OC | L1210 | – | 48 h | 0.033 |
| C[C@@H]1C[C@H](O)[C@]2(O)O[C@@H]3C[C@@]4(C)[C@@H](CC[C@@H]5[C@@H]4CC[C@]4(C)[C@@H](C6=CC(=O)OC6)CC[C@]54O)C[C@H]3O[C@@H]2O1 | L6 | resazurin | 72 h | 7.63 |
| CC(C(=O)N1CCCCC1)c1cccc(C(OC(=O)N2CCCCC2)c2ccccc2)c1 (stereo not drawn) | FM3A | – | 48 h | 8 |
| C[C@@H]1C[C@@]2(N=CCS2)[C@]2(O)O[C@@H]3C[C@@]4(C=O)[C@@H](CC[C@@H]5[C@@H]4CC[C@]4(C)[C@@H](C6=CC(=O)OC6)CC[C@]54O)C[C@H]3O[C@@H]2O1 | L6 | resazurin | 72 h | 6.17 |
| C[C@H]1O[C@@H](O[C@H]2[C@@H](O)C[C@H](O[C@H]3[C@@H](O)C[C@H](O[C@H]4CC[C@@]5(C)[C@H](CC[C@@H]6[C@@H]5C[C@@H](O)[C@]5(C)[C@@H](C7=CC(=O)OC7)CC[C@]65O)C4)O[C@@H]3C)O[C@@H]2C)C[C@H](O)[C@@H]1O | GISTT1 | resazurin | 72 h | 0.16 |
| CS(=O)(=O)c1ccc(S(=O)(=O)N2CCc3[nH]c4ccccc4c3C2)cc1 | L6 | – | – | > 250 |
| COc1ccc(N(C)c2nc(Cl)nc3cccnc23)cc1F | MDA-MB-453 | MTS | 72 h | 0.0042 |
| N.N.[Cl][Pt][Cl] | NCI-H460 | – | 48 h | 21.6 |
| CC(C(=O)NCc1ccccc1)c1cccc(C(OC(=O)NCc2ccccc2)c2ccccc2)c1 (stereo not drawn) | L1210 | – | 48 h | 10 |
| CC(C)=CCOc1c2occc2cc2ccc(=O)oc12 | COLO 205 | MTT | 24 h | > 100 |
| COc1ccc2c(c1)NC(=O)CN2c1nc(C)nc(C)c1C | MDA-MB-453 | MTS | 72 h | 0.0043 |
| CC(C(=O)NCCc1ccccc1)c1cccc(C(OC(=O)NCCc2ccccc2)c2ccccc2)c1 (stereo not drawn) | L1210 | – | 48 h | 8.2 |
| N.N.[Cl][Pt][Cl] | NCI-H460 | MTT | 72 h | 2 |
| CC(C(=O)NC1CCCCC1)c1cccc(C(OC(=O)NC2CCCCC2)c2ccccc2)c1 (stereo not drawn) | FM3A | – | 48 h | 15 |
| COc1cc(C(=O)c2cc3c(-c4ccccc4)c(OC)ccc3o2)cc(OC)c1OC | L1210 | – | 48 h | > 50 |
| Cc1n[nH]cc1-c1cc2nc([C@@H]3CC4CCN3CC4)[nH]c(=O)c2s1 | COLO 205 | MTT | – | 0.0367 |
| CC(C(=O)NC1CCCC1)c1cccc(C(OC(=O)NC2CCCC2)c2ccccc2)c1 (stereo not drawn) | L1210 | – | 48 h | 9.8 |
